Data: ChEMBL document CHEMBL1143971, “Synthesis, adenosine receptor binding and 3D-QSAR of 4-substituted 2-(2'-furyl)-1,2,4-triazolo[1,5-a]quinoxalines” (Bioorg Med Chem, 2008)

How the values were obtained:
Format in all cases: cell-based
Adenosine receptor A2b = biological target: T1, Adenosine receptor A2b (Homo sapiens, UniProt P29275); assay: Displacement of [3]DPCPX from human adenosine A2B receptor expressed in HEK293 cells
T1 sequence (P29275 whole entry): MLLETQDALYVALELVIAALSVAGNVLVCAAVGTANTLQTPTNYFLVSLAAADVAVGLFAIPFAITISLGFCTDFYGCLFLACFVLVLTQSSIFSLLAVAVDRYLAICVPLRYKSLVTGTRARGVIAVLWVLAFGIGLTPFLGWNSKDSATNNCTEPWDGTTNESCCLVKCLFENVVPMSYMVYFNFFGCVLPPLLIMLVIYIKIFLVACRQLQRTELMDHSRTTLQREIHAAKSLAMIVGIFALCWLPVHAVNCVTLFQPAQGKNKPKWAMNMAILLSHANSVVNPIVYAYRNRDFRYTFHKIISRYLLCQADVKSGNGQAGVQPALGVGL
In short: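 Membranes (18 µg) incubated 30 min at 25 °C with 35 nM [3H]DPCPX in 50 mM Tris-HCl, 1 mM EDTA, 10 mM MgCl2, 0.1 mM benzamidine, 2 U/mL adenosine deaminase, pH 6.5, plus six concentrations (0.1 nM–1 µM). Nonspecific binding defined with 400 µM NECA. GF/B filtration, six washes with Tris pH 6.5. Ki via Cheng–Prusoff.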

Adenosine receptor A3 = biological target: T2, Adenosine receptor A3 (Homo sapiens, UniProt P0DMS8); assay: Displacement of [3]NECA from human adenosine A3 receptor expressed in HeLa cells
T2 sequence (P0DMS8 whole entry): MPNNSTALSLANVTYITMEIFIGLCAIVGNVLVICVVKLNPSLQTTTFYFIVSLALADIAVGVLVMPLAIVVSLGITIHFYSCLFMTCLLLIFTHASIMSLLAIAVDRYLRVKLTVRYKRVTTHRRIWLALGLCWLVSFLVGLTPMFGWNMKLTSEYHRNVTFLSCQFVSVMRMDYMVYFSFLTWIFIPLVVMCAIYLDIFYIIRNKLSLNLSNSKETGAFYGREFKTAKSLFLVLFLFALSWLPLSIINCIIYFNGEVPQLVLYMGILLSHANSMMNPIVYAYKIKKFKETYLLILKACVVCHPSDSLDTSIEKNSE
In short: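 90 µg membranes, 30 nM [3H]NECA, 180 min at 25 °C in 50 mM Tris-HCl, 1 mM EDTA, 5 mM MgCl2, 2 U/mL adenosine deaminase, pH 7.4. Test compound at six concentrations (0.1 nM–1 µM). Nonspecific binding with 100 µM (R)-PIA. GF/B filtration, six washes, scintillation counting. Ki = IC50/(1 + C/KD).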

Adenosine receptor A1 = biological target: T3, Adenosine receptor A1 (Homo sapiens, UniProt P30542); assay: Displacement of [3]DPCPX from human adenosine A1 receptor expressed in CHO cells
T3 sequence (P30542 whole entry): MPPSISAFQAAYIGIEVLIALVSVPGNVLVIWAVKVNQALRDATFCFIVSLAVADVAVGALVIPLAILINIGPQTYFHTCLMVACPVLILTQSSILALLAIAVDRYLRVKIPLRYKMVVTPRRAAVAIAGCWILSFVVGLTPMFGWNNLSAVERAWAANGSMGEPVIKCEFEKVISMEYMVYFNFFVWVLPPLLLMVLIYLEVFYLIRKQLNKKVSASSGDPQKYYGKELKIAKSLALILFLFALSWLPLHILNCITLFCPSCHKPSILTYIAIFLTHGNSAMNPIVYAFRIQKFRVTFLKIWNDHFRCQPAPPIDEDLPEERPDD
In short: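 Membranes (15 µg) incubated 60 min at 25 °C with 2 nM [3H]DPCPX in 20 mM Hepes, 100 mM NaCl, 10 mM MgCl2, 2 U/mL adenosine deaminase, pH 7.4, plus 6 test concentrations (0.1 nM–1 µM). Nonspecific binding defined with 10 µM (R)-PIA. Filtration on GF/C, 4 ice-cold washes, scintillation counting. Ki from IC50 via Cheng–Prusoff.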

Adenosine receptor A2a [1] = biological target: T4, Adenosine receptor A2a (Homo sapiens, UniProt P29274); assay: Displacement of [3]ZM241385 from human adenosine A2A receptor expressed in HeLa cells
T4 sequence (P29274 whole entry): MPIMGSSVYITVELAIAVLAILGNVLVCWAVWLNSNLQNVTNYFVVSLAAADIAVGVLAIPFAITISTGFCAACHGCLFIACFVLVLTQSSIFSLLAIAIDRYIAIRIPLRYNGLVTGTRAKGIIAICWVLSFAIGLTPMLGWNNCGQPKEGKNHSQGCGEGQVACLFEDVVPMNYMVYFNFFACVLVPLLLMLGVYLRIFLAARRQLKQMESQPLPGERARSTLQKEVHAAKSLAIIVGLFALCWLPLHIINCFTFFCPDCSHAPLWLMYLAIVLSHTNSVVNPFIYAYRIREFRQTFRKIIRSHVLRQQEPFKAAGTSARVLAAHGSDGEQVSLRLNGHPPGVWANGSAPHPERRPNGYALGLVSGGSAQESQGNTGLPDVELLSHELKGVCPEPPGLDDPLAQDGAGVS
In short: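 10 µg membranes, 3 nM [3H]ZM241385, 30 min at 25 °C in 50 mM Tris-HCl, 1 mM EDTA, 10 mM MgCl2, 2 U/mL adenosine deaminase, pH 7.4. Six test concentrations (0.1 nM–1 µM). Nonspecific binding from 50 µM NECA. GF/C filtration, four ice-cold washes, scintillation counting. Ki via Cheng–Prusoff.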

Adenosine receptor A2a [2] = biological target: T4, Adenosine receptor A2a; assay: Displacement of [3]ZM241385 from human adenosine A2A receptor expressed in HeLa cells at 1 uM
In short: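 At 1 µM test compound: 10 µg membranes, 3 nM [3H]ZM241385, 30 min at 25 °C in Tris/EDTA/MgCl2/adenosine deaminase buffer, pH 7.4. Nonspecific binding from 50 µM NECA. Output is % displacement of specific binding, based on total and nonspecific dpm.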

[3] = biological target: T5, Adenosine receptor A1 (Homo sapiens) (UniProt P30542); assay: Displacement of [3]DPCPX from human adenosine A1 receptor expressed in CHO cells at 1 uM
T5 sequence (whole entry): T3 sequence (P30542 whole entry)
In short: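 Single-point competition at 1 µM test compound: 15 µg membranes, 2 nM [3H]DPCPX, 60 min at 25 °C, Hepes/NaCl/MgCl2/adenosine deaminase buffer pH 7.4. 10 µM (R)-PIA for nonspecific binding. % displacement = (total binding − dpm)×100/(total − nonspecific).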

[4] = biological target: T6, Adenosine receptor A3 (Homo sapiens) (UniProt P0DMS8); assay: Displacement of [3]NECA from human adenosine A3 receptor expressed in HeLa cells at 1 uM
T6 sequence (whole entry): T2 sequence (P0DMS8 whole entry)
In short: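 At 1 µM test compound, 90 µg membranes were incubated with 30 nM [3H]NECA for 180 min at 25 °C in Tris/EDTA/5 mM MgCl2/adenosine deaminase buffer, pH 7.4. Nonspecific binding with 100 µM (R)-PIA. Result given as % displacement of specific binding.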

[5] = biological target: T7, Adenosine receptor A2b (Homo sapiens) (UniProt P29275); assay: Displacement of [3]DPCPX from human adenosine A2B receptor expressed in HEK293 cells at 1 uM
T7 sequence (whole entry): T1 sequence (P29275 whole entry)
In short: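 At 1 µM test compound: 18 µg membranes, 35 nM [3H]DPCPX, 30 min at 25 °C, Tris/EDTA/MgCl2/benzamidine/adenosine deaminase buffer pH 6.5. Nonspecific binding from 400 µM NECA. Value expressed as % displacement of specific binding, calculated from total, nonspecific and competed dpm.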

| SMILES | Ki (Adenosine receptor A2b) | Ki (Adenosine receptor A3) | Ki (Adenosine receptor A1) | Ki (Adenosine receptor A2a [1]) | inhibition (Adenosine receptor A2a [2]) | inhibition [3] | inhibition [4] | inhibition [5] |
| --- | --- | --- | --- | --- | --- | --- | --- | --- |
| O=C(Nc1nc2ccccc2n2nc(-c3ccco3)nc12)c1ccco1 | 2510 nM | 251 nM | 200 nM | 398 nM |  |  |  |  |
| OCCN1CCN(c2nc3ccccc3n3nc(-c4ccco4)nc23)CC1 |  |  |  |  | 12% | 24.5% | 24% | 3% |
| NCC(O)CNc1nc2ccccc2n2nc(-c3ccco3)nc12 (centres undefined) |  |  | 141 nM |  | 57% |  | 43% | 34% |
| COC(CNc1nc2ccccc2n2nc(-c3ccco3)nc12)OC |  |  | 575 nM |  | 20% |  | 55.3% | 22% |
| c1ccc(COc2nc3ccccc3n3nc(-c4ccco4)nc23)cc1 |  | 1550 nM |  |  | 38% | 13.8% |  | 3% |
| c1coc(-c2nc3c(OCc4ccoc4)nc4ccccc4n3n2)c1 | 145 nM | 676 nM | 537 nM | 575 nM |  |  |  |  |
| CN(C)c1nc2ccccc2n2nc(-c3ccco3)nc12 |  |  |  | 309 nM |  | 31.1% | 50.7% | 17% |
| c1coc(-c2nc3c(N4CCNCC4)nc4ccccc4n3n2)c1 |  |  |  |  | 7% | 12.3% | 26.7% | 4% |
| c1coc(COc2nc3ccccc3n3nc(-c4ccco4)nc23)c1 |  | 66.1 nM |  |  | 8% | 55.1% |  | 3% |
| CCOc1nc2ccccc2n2nc(-c3ccco3)nc12 |  |  | 3720 nM |  | 38% |  | 69% | 34% |
| c1ccc(CCNc2nc3ccccc3n3nc(-c4ccco4)nc23)cc1 |  | 372 nM | 93.3 nM | 51.3 nM |  |  |  | 46% |
| COc1nc2ccccc2n2nc(-c3ccco3)nc12 |  |  | 331 nM | 398 nM |  |  | 57.4% | 28% |
| COCCNc1nc2ccccc2n2nc(-c3ccco3)nc12 |  | 437 nM | 302 nM | 3090 nM |  |  |  | 32% |
| CC(=O)Nc1nc2ccccc2n2nc(-c3ccco3)nc12 | 251 nM | 251 nM | 112 nM | 200 nM |  |  |  |  |
| c1ccc(CNc2nc3ccccc3n3nc(-c4ccco4)nc23)cc1 |  |  | 102 nM | 302 nM |  |  | 32.6% | 24% |
| CCN(CC)c1nc2ccccc2n2nc(-c3ccco3)nc12 | 2400 nM |  | 135 nM | 398 nM |  |  | 10.4% |  |

The remaining lines, values ahead:

| Ki (Adenosine receptor A2b) | Ki (Adenosine receptor A3) | Ki (Adenosine receptor A1) | Ki (Adenosine receptor A2a [1]) | inhibition (Adenosine receptor A2a [2]) | inhibition [3] | inhibition [4] | inhibition [5] | SMILES |
| --- | --- | --- | --- | --- | --- | --- | --- | --- |
| 427 nM |  | 74.1 nM | 372 nM |  |  | 82% |  | COCCCNc1nc2ccccc2n2nc(-c3ccco3)nc12 |
| 67.6 nM | 22.9 nM | 3.98 nM | 47.9 nM |  |  |  |  | CC(O)CNc1nc2ccccc2n2nc(-c3ccco3)nc12 (centres undefined) |
|  |  | 58.9 nM | 110 nM |  |  | 51.7% | 46% | OCCN(CCO)c1nc2ccccc2n2nc(-c3ccco3)nc12 |
| 501 nM | 126 nM | 12.6 nM | 63.1 nM |  |  |  |  | O=C(CCc1ccccc1)Nc1nc2ccccc2n2nc(-c3ccco3)nc12 |
|  |  | 45.7 nM | 64.6 nM |  |  | 71.7% | 49% | c1ccc(Nc2nc3ccccc3n3nc(-c4ccco4)nc23)cc1 |
| 251 nM | 100 nM | 63.1 nM | 158 nM |  |  |  |  | O=C(Cc1ccccc1)Nc1nc2ccccc2n2nc(-c3ccco3)nc12 |
| 1740 nM |  | 33.1 nM | 490 nM |  |  | 57.3% |  | c1coc(CNc2nc3ccccc3n3nc(-c4ccco4)nc23)c1 |
|  |  | 50.1 nM |  | 10% |  | 52% | 21% | O=C(Nc1nc2ccccc2n2nc(-c3ccco3)nc12)c1cccs1 |
| 13.2 nM | 331 nM | 5.62 nM | 11.2 nM |  |  |  |  | Nc1nc2ccccc2n2nc(-c3ccco3)nc12 |
| 123 nM | 30.2 nM | 3.16 nM | 63.1 nM |  |  |  |  | OCCNc1nc2ccccc2n2nc(-c3ccco3)nc12 |
